Assay outcomes: PubChem BioAssay, several laboratories
PAD4 FP inh: inhibitors of human PAD4 | Q9UM07 | recombinant PAD4, RCA probe fluorescence polarization | inhibition, % at 6.36 µM | 330,000 tested, 0.41% active | AID 485272;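 active = percent inhibition above a cutoff equal to the mean of all tested compounds plus 3 SD, cut at about 15% in these data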;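 also: 0% = PAD4 with RCA probe and DMSO and 100% = probe without PAD4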
Apaf-1 inh: human Apaf-1 inhibition. reconstituted apoptosome caspase-3 activity, DEVD-Rh110 fluorescence. inhibition, % at 20 µM. 330,000 tested, 0.71% active; active = inhibition of at least 40% at 20 µM;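 also: plate controls were DMSO wells for no effect and DEVD-CHO caspase inhibitor wells for full effect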
Target sequence (O14727 whole entry, looked up): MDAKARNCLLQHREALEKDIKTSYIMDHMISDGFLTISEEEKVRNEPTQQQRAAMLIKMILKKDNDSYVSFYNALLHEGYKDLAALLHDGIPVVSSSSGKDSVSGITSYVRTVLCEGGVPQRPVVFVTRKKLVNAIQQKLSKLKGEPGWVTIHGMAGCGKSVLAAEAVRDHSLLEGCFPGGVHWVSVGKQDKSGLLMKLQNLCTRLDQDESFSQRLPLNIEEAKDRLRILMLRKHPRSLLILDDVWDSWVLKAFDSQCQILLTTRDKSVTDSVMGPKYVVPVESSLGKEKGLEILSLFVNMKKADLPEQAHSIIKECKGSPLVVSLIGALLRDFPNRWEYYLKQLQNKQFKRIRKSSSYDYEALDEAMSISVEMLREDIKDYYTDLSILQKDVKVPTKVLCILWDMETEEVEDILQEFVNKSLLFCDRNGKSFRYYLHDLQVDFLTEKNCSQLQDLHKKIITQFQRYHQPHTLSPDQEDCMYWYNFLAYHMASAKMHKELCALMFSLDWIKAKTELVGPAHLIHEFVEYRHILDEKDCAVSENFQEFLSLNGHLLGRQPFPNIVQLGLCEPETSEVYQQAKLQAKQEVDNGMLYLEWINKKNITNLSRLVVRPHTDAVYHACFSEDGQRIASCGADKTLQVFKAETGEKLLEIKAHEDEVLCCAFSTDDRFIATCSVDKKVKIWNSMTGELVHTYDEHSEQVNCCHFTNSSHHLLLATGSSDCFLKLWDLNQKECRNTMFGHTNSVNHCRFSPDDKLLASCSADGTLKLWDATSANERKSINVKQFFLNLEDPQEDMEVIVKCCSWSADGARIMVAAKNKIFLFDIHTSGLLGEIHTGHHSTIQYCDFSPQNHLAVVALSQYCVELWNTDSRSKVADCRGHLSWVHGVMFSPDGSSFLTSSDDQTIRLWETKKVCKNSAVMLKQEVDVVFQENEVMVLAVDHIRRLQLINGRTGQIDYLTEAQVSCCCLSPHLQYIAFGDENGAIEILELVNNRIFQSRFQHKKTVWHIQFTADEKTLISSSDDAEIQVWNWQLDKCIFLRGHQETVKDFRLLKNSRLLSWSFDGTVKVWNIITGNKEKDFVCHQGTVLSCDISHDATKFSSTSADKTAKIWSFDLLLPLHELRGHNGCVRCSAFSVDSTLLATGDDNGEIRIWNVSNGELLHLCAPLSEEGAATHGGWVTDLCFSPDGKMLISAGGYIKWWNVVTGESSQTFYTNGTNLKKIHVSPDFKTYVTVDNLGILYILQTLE
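detection = Rh110 fluorescence intensity | test system = biochemical Apaf-1 apoptosome reconstitution | also added = cytochrome c and DEVD-Rh110 substrate | schedule = 30 min plus 50 min, RT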
TDP2 inh: TDP2 (human) inhibition, absorbance primary screen; inhibition, % at 12.8 µM; recombinant TDP2, T5PNP hydrolysis, p-nitrophenol absorbance 415 nm; O95551; 370,000 tested, 0.34% active; AID 720702;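 active = inhibition above the mean of all tested compounds plus 3 SD, set per campaign, cut at about 25% in these data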;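 also: 0% = DMSO with enzyme and 100% = buffer with substrate but no TDP2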
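Test system: human TDP2 enzyme; Input: 120 nM TDP2 per well; Buffer or medium: Mg2+-containing Tris-HCl buffer, pH 7.5; Reagent: 5 mM T5PNP; Dosing: 12.8 µM single point, 1% DMSO; Incubation: reaction 2 h, 37 °C; Detection: p-Nitrophenol epi absorbance; Read-out: % inhibition relative to enzyme-containing and enzyme-free wells; Replicates: single well per compound.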
GSTO1 counter: GSTO1 inhibition, counter-screen for RBBP9 inhibitors. P78417. recombinant GSTO1, activity-based probe fluorescence polarization. inhibition, % at 5.96 µM. 300,000 tested, 1.1% active. AID 1974;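 active = inhibition above the campaign mean inhibition plus 3 SD, cut at about 35% in these data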;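 also: 0% = GSTO1-1 with DMSO and 100% = wells lacking GSTO1-1 enzyme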
PRMT1 FP inh: blocks human protein arginine methyltransferase 1; inhibition, % at 2.79 µM; 370,000 tested, 1.3% active; Q99873; AID 652257; recombinant PRMT1, activity-based probe fluorescence polarization;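 active = inhibition above about 21% made by adding two undisclosed values, limit read from the data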
TDP2 inh conf: confirmation of human TDP2 inhibitors. shares compounds with TDP2 inh. recombinant human TDP2, absorbance read-out. inhibition, % at 12.8 µM. 1,100 tested, 22% active. AID 743263; in the data active = inhibition above about 25%;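 also: 0% = vehicle with enzyme and 100% = no enzyme buffer only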
* = called active by the depositor; . = not tested or not shown. Sampled rows, rich in hits. Any-hit rate of the full collection: about 2.6%.

SMILES	PAD4 FP inh	Apaf-1 inh	TDP2 inh	GSTO1 counter	PRMT1 FP inh	TDP2 inh conf
N#CCc1cnc2ccccc2n1	-1.4	.	28.2*	35.7*	17.1	21.6
CN(CCCC(=O)Nc1ccc(OC(F)F)cc1)S(=O)(=O)c1ccc(F)cc1	-2.2	13.6	27.9*	3.2	-1.2	6.1
COC(Cn1c2c(c3cc(C)ccc31)CCCC2NCc1ccccc1)OC (centres undefined)	.	.	-3.1	.	1.7	.
Cc1ccc(/C=C2\SC(=S)N(C3CCS(=O)(=O)C3)C2=O)o1 (centres undefined)	-1.1	6.0	-2.5	14.4	20.9	.
O=[N+]([O-])c1ccc(Nc2ccccc2)c2nonc12	-0.7	12.4	25.7*	29.1	0.8	7.5
O=C(Nc1cccc2nsnc12)c1ccc(-c2ccc(Br)cc2)o1	-10.6	33.4	24.6*	5.4	15.3	4.7
O=C(COC(=O)CSc1ccc([N+](=O)[O-])cc1)NCCc1ccccc1	3.5	8.9	5.9	4.9	3.0	.
NS(=O)(=O)c1ccc(NC(=O)/C=C/c2ccco2)cc1	-5.3	-4.3	32.5*	1.6	8.2	6.3
O=C1C(Cl)=C(NCc2ccco2)C(=O)c2ccccc21	.	.	34.6*	.	10.4	24.0
CCOC(=O)[C@@]12CN(C(=O)OC(C)(C)C)CC=C1N(Cc1ccc(OC)cc1)C(=O)[C@H]2CC(=O)N1CCCC1	.	.	2.8	.	4.8	.
O=C1C(Nc2ccc(O)cc2)=C/C(=N/S(=O)(=O)c2cccs2)c2ccccc21	.	.	78.0*	.	12.9	77.8*
COc1cccc(/C=N/Nc2ccc([N+](=O)[O-])cc2)c1O	-0.2	13.4	-13.4	-5.3	0.5	.
Cc1ccccc1NC(=O)CN1CCN(C)CC1	-2.7	3.0	35.9*	12.8	-7.8	5.3
CCOc1ccc(N2CC(C(=O)N3CCN(C(=O)c4ccco4)CC3)CC2=O)cc1 (centres undefined)	0.1	5.1	25.6*	-3.7	0.7	5.4
CC(=O)Nc1ccc(S(=O)(=O)Nc2ccc(N3CCOCC3)cc2)cc1	-2.7	3.9	8.9	14.4	2.5	.
Cc1ccccc1C(=O)Nc1cccc(NC(=O)c2cccnc2)c1	-7.2	1.4	25.5*	1.4	-1.5	-0.3
O=C(/C=C/c1ccco1)NC(=S)Nc1ccc(C(=O)O)cc1	1.2	8.7	40.2*	17.6	24.2*	19.6
CC(C)CC(=O)N1CCN(Cc2ccc(Cl)cc2)CC1	-3.2	-5.9	26.2*	1.2	-2.3	1.2
COc1ccccc1NC(=O)COC(=O)c1ccc([N+](=O)[O-])s1	-3.8	23.1	31.6*	33.9	8.0	24.2
COc1ccccc1/C=C/c1nc(S(=O)(=O)c2ccccc2)c(N2CCC(C(N)=O)CC2)o1	1.3	12.6	25.9*	0.8	4.6	-11.2
C=CCn1c(SCc2c(F)c(F)c(F)c(F)c2F)nc(O)cc1=O	-3.5	-16.9	42.7*	-0.5	-1.7	7.8
COCCNC(=S)Nc1ccc2nsnc2c1	-3.0	-4.6	73.9*	12.5	2.8	1.6
C[C@@H](C(=O)NC1CCN(Cc2ccccc2)CC1)N1C(=O)N2CCc3c([nH]c4ccccc34)[C@@]2(C)C1=O	-2.6	2.0	6.6	-1.6	-6.4	.
Nc1ccc(C(=O)O)cc1[N+](=O)[O-]	-2.8	-7.8	-1.5	0.0	4.3	.
Cc1cc2c(cc1C)NC(CC(=O)NCc1ccccc1)C(=O)N2 (centres undefined)	-7.2	2.3	11.9	1.5	2.7	.
SMILES	PAD4 FP inh	Apaf-1 inh	TDP2 inh	GSTO1 counter	PRMT1 FP inh	TDP2 inh conf
CCN(C(=O)[C@@H]1CC(=O)O[C@@H]1c1ccccc1)c1ccccc1	.	.	-6.1	.	-0.6	.
COc1ccc(S[C@]2(C(=O)N3CCN(c4ncccn4)CC3)CC(=O)N(c3ccc(Cl)cc3)[C@@H]2c2ccc(OC)cc2)cc1	.	.	-5.2	.	0.7	.
CC(C)CC(=O)N1CCN(Cc2ccc(C(F)(F)F)cc2)CC1	-2.8	5.2	30.3*	8.2	0.1	11.5
CC1CCN(C(=O)Cn2c(SCC(=O)Nc3nccs3)nc3ccccc32)CC1	1.7	-15.8	30.5*	3.1	-0.5	5.8
NS(=O)(=O)c1ccc(NC(=O)COC(=O)c2ccc([N+](=O)[O-])s2)cc1	-10.4	10.1	27.5*	43.9*	-1.4	36.0*
CCN(CC)C(=O)[C@H]1C[C@H](CC(=O)NC/C=C(\C)CCC=C(C)C)C(=O)N2CCc3c([nH]c4cc(-c5ccco5)ccc34)[C@]12C	4.2	38.1	1.4	.	14.7	.
Cc1nc2c3ccccc3nc(NNC(=O)CCC(=O)N3CCC(C)CC3)n2n1	3.2	2.8	28.7*	0.2	-0.6	6.9
CC1(C)Cc2ccccc2C(Nn2cnnc2)=N1	-1.7	3.9	1.9	7.3	-1.3	.
CC(=O)Nc1ccc(NS(=O)(=O)c2ccc(CN3C(=O)c4cccnc4C3=O)cc2)cc1	-0.9	12.1	-2.7	6.1	3.7	.
O=C(NC1CCCc2ccccc21)c1c(F)cccc1Cl (centres undefined)	-0.5	9.4	20.0	-0.8	0.3	.
Cc1ccc(NC(=O)/C(=C\c2ccc([N+](=O)[O-])cc2)NC(=O)c2ccccc2)cc1	-3.6	12.5	-1.3	-6.4	3.1	.
CC(=O)N(C)c1ccc(NC(=O)Cc2cccs2)cc1	-2.4	-3.8	25.1*	-0.8	4.0	3.5
O=C(c1cccc(S(=O)(=O)N2CCN(c3ccc(F)cc3)CC2)c1)N1CCCC(C(F)(F)F)C1 (centres undefined)	-1.7	18.2	-20.0	-5.1	-2.2	.
CCCc1nnc(SCC(=O)Nc2ccc(OCC)cc2)n1N	0.9	-7.8	-4.9	-2.3	0.2	.
Brc1cc2c(cc1CN1CCc3ccccc3C1)OCO2	-1.3	8.0	26.2*	5.0	-1.9	4.1
CN(CC(=O)Nc1ccccc1Cl)C(=O)COC(=O)c1ccc([N+](=O)[O-])s1	13.5	11.9	29.6*	.	-0.2	18.9
O=C(N[C@@H](Cc1ccccc1)c1nc2ccccc2[nH]1)c1ccc([N+](=O)[O-])cc1	.	.	24.9*	.	3.2	4.6
COc1ccc(CN2CCN(Cc3ccco3)CC2)c(OC)c1	-7.9	1.0	26.6*	2.0	0.6	5.8
O=C(NCCc1ccccc1)OCc1cn(-c2ccc(F)cc2)nn1	.	.	5.9	.	4.0	.
O=C(O)c1ccc(NC2=C/C(=N/S(=O)(=O)c3cccs3)c3ccccc3C2=O)cc1	.	.	60.0*	.	0.9	73.4*
CC(C)(C)NC(=O)C(c1ccccc1F)n1c(=O)c(-c2ccco2)nc2ccccc21 (centres undefined)	.	.	6.1	.	15.4	.
COC(=O)/C=C1/SC(=NC(=O)c2ccc(Cl)cc2)NC1=O	-5.7	-12.4	24.9*	0.4	-0.4	1.9
COC(=O)[C@@]1(Sc2ccc(C)cc2)CC(=O)N(c2ccc(Cl)cc2)[C@@H]1c1ccccc1	.	.	-0.9	.	-0.2	.
COCCNC(=S)Nc1ccc(Cl)c(Cl)c1	-4.0	-3.5	-0.6	7.4	-0.5	.
Nc1cc(S(=O)(=O)O)cc([N+](=O)[O-])c1O	-10.1	-110.2	50.4*	0.5	19.1	3.1
O=C(O)c1cc([N+](=O)[O-])c(Sc2nc3ccccc3[nH]2)c([N+](=O)[O-])c1	-1.4	1.8	8.6	0.3	10.8	.
COC1=CC(=O)OC(c2cccc(Cl)c2)C1 (centres undefined)	.	.	6.5	.	2.5	.
